In ChEMBL document CHEMBL4725347, “Discovery of a Monoiodo Aza-BODIPY Near-Infrared Photosensitizer: in vitro and in vivo Evaluation for Photodynamic Therapy” (J Med Chem, 2020):
Calls of active or inactive are those of the source. The calls are words filed in the database; no cut-off is given here.

Key:
[1] = Dark toxicity in human HeLa cells assessed as reduction in cell viability after 3 hrs by MTT assay; assay type: cell-based
In short: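 Compound was formulated with Cremophor EL/1,2-propanediol in PBS, filtered, and its concentration confirmed by UV-Vis. HeLa cells in DMEM with 10% FBS at 37 °C, 5% CO2 were seeded at 3×10^3 cells/well and adhered overnight. Cells were exposed to graded concentrations for 3 h without light, incubated 24 h, then MTT 0.5 mg/mL for 4 h; formazan dissolved in DMSO, A490 read.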

HeLa [2] = experiment: Phototoxicity against human HeLa cells assessed as reduction in cell viability preincubated for 3 hrs followed by 54 J/cm2 light irradiation and measured after 24 hrs by MTT assay; assay type: functional, cell-based; details: light or radiation study
In short: (§1)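 PS formulated in PBS containing Cremophor EL/1,2-propanediol (10:3, v:v) after THF removal, filtered, with concentration confirmed by UV-Vis. Cells were grown in DMEM with 10% FBS and seeded at 3×10^3 per well overnight. They were incubated with PS for 3 h, irradiated at λ > 590 nm, kept 24 h at 37 °C, then given MTT (0.5 mg/mL, 4 h) with DMSO solubilization and A490 read-out.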

[3] = Dark toxicity in human MCF7 cells assessed as reduction in cell viability after 3 hrs by MTT assay; assay type: cell-based
MCF7 = experiment: Phototoxicity against human MCF7 cells assessed as reduction in cell viability preincubated for 3 hrs followed by 54 J/cm2 light irradiation and measured after 24 hrs by MTT assay; assay type: functional, cell-based; details: MCF7, light or radiation study; in short: as §1
[4] = Dark toxicity in human SW480 cells assessed as reduction in cell viability after 3 hrs by MTT assay; assay type: cell-based
SW480 = experiment: Phototoxicity against human SW480 cells assessed as reduction in cell viability preincubated for 3 hrs followed by 54 J/cm2 light irradiation and measured after 24 hrs by MTT assay; assay type: functional, cell-based; details: SW480, light or radiation study; in short: as §1
HeLa [5] = experiment: Antitumor activity against human HeLa cells xenografted in Balb/c nu/nu mouse assessed as tumor growth inhibition at 2 mg/kg, iv pretreated for 15 mins followed by 54 J/cm2 light irradiation for 10 mins and measured after 24 days; assay type: functional, organism-based
In short: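 Female Balb/c nu/nu mice with subcutaneous HeLa tumors (5×10^6 cells) reaching 80–100 mm³ on day 7 were randomized, n = 5 per group. Mice received 2 mg/kg by tail vein, or saline for controls. After 15 min the tumor was irradiated once with 54 J/cm² (75 W halogen lamp, >590 nm filter, 90 mW/cm², 10 min), unanaesthetized. Calipers every other day; V = 0.5×L×W²; body weight tracked.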

[6] = Toxicity in human HeLa cells xenografted Balb/c nu/nu mouse assessed as body weight loss at 2 mg/kg, iv pretreated for 15 mins followed by 54 J/cm2 light irradiation for 10 mins and measured for 24 days; assay type: organism-based; details: in vivo, 0.25 h
In short: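 Female Balb/c nu/nu mice (18-22 g) carried subcutaneous HeLa cells (about 5×10^6, right back) and were treated on day 7 at a tumor volume of 80-100 mm³. Five mice per group received a tail-vein dose; saline controls were also irradiated. Fifteen minutes later the tumor was irradiated once with a 75 W halogen lamp (590 nm cut-on, 90 mW/cm², 10 min), without anaesthesia. Body weight was recorded every other day.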

[7] = Photostability of the compound in N,N-dimethylformamide assessed as compound degradation irradiated with 90 mW/cm2 light; assay type: physicochemical
[8] = Absorption property of the compound in chloroform assessed as hypsochromic shift by measuring maximum absorption wavelength by UV-visible spectrophotometric method; assay type: physicochemical
In short: (§2)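 Electronic absorption spectra recorded by UV-visible spectrophotometry at room temperature. Solvents were chloroform, isopropanol, acetonitrile, DMF, and PBS buffer containing 1% Cremophor EL/1,2-propanediol (10:3, v:v). Chloroform data were referenced to the non-halogenated parent dye.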

[9] = Absorption property of the compound in chloroform assessed as absorption coefficient by UV-visible spectrophotometric method; assay type: physicochemical; in short: as §2
[10] = Emission property of the compound in chloroform assessed as maximum emission wavelength by fluorescence spectrophotometric method; assay type: physicochemical
In short: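 Fluorescence spectrum recorded in chloroform by fluorescence spectrophotometer at room temperature.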

[11] = Absorption property of the compound in PBS containing 1% Cremophor EL/1,2-propanediol (10:3, v:v) system assessed as absorption coefficient by UV-visible spectrophotometric method; assay type: physicochemical; details: buffer; in short: as §2
[12] = Absorption property of the compound in isopropanol assessed as absorption coefficient by UV-visible spectrophotometric method; assay type: physicochemical; in short: as §2
[13] = Absorption property of the compound in acetonitrile assessed as absorption coefficient by UV-visible spectrophotometric method; assay type: physicochemical; in short: as §2
[14] = Absorption property of the compound in N,N-dimethylformamide assessed as absorption coefficient by UV-visible spectrophotometric method; assay type: physicochemical; in short: as §2
[15] = Induction of singlet oxygen generation in isopropanol assessed as relative rate of DPBF degradation to MB at 1 uM irradiated with 90 mW/cm2 halogen light; assay type: functional
In short: (§3)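 Singlet oxygen generation measured with 1,3-diphenylisobenzofuran (DPBF) as scavenger. The decrease in DPBF absorbance at 411 nm was monitored over time during light irradiation, and the photodegradation rate was calculated.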

[16] = Induction of singlet oxygen generation in PBS containing 1% Cremophor EL/1,2-propanediol (10:3, v:v) system assessed as relative rate of DPBF degradation to MB at 1 uM irradiated with 90 mW/cm2 halogen light; assay type: functional; in short: as §3
[17] = Induction of singlet oxygen generation in N,N-dimethylformamide assessed as relative rate of DPBF degradation to MB at 1 uM irradiated with 90 mW/cm2 halogen light; assay type: functional; in short: as §3
[18] = Photostability of the compound in acetonitrile assessed as compound degradation irradiated with 90 mW/cm2 light; assay type: physicochemical
[19] = Photostability of the compound in isopropanol assessed as compound degradation irradiated with 90 mW/cm2 light; assay type: physicochemical
[20] = Photostability of the compound in PBS containing 1% Cremophor EL/1,2-propanediol (10:3, v:v) system assessed as compound degradation irradiated with 90 mW/cm2 light; assay type: physicochemical; details: buffer
[21] = Stability of the compound in acetonitrile assessed as compound degradation under dark condition; assay type: physicochemical
[22] = Stability of the compound in PBS containing 1% Cremophor EL/1,2-propanediol (10:3, v:v) system assessed as compound degradation under dark condition; assay type: physicochemical; details: buffer

SMILES | IC50 at 3 h [1] [µM] | IC50 (HeLa [2]) [nM] | IC50 at 3 h [3] [µM] | IC50 (MCF7) [nM] | IC50 at 3 h [4] [µM] | IC50 (SW480) [nM] | Stabilty [7] | Activity [8] [nm] | Activity [9] [M⁻¹ cm⁻¹] | Activity [10] [nm] | Activity [11] [M⁻¹ cm⁻¹] | Activity [12] [M⁻¹ cm⁻¹] | Activity [13] [M⁻¹ cm⁻¹] | Activity [14] [M⁻¹ cm⁻¹] | fold change (FC) [15] | fold change (FC) [16] | fold change (FC) [17] | Stabilty [18] | Stabilty [19] | Stabilty [20] | other results
C=Cc1c(C)c2cc3nc(c(CC(=O)O)c4[nH]c(cc5nc(cc1[nH]2)C(C)=C5CC)c(C)c4C(=O)O)[C@@H](CCC(=O)O)[C@@H]3C [CHLORIN E6] | > 50 | 1920 | > 50 | 3400 | > 50 | 3100 | – | – | – | – | – | – | – | – | – | – | – | – | – | – | TGI (HeLa [5]): Active; Activity [6]: Toxic
COc1ccc(C2=[N+]3C(=Nc4c(-c5ccccc5)cc(-c5ccc(OC)cc5)n4[B-]3(F)F)C(c3ccccc3)=C2Br)cc1 | > 50 | 270 | > 50 | 350 | > 50 | 280 | Unstable | 679 | 81000 | 720 | 34000 | 59300 | 59300 | 59300 | 1.1 | 0.83 | 0.19 | Stable | Stable | Stable | Stabilty [21]: Unstable; Stabilty [22]: Unstable
COc1ccc(C2=[N+]3C(=Nc4c(-c5ccccc5)c(Br)c(-c5ccc(OC)cc5)n4[B-]3(F)F)C(c3ccccc3)=C2Br)cc1 | > 50 | 130 | > 50 | 150 | > 50 | 160 | Unstable | 679 | 77000 | 720 | 34000 | 59300 | 59300 | 59300 | 4.5 | 1.9 | 0.36 | Stable | Stable | Stable | Stabilty [21]: Unstable; Stabilty [22]: Unstable; TGI (HeLa [5]): Active; Activity [6]: Non-Toxic
COc1ccc(C2=[N+]3C(=Nc4c(-c5ccccc5)c(I)c(-c5ccc(OC)cc5)n4[B-]3(F)F)C(c3ccccc3)=C2I)cc1 | > 50 | 590 | > 50 | 660 | > 50 | 1300 | Unstable | 679 | 74000 | 723 | 34000 | 59300 | 59300 | 59300 | 7 | 2.2 | 0.66 | Stable | Stable | Stable | Stabilty [21]: Unstable; Stabilty [22]: Unstable
